Published values of several laboratories.
Each line is one published result; the experiments were not run side by side.

SMILES	assay	test system	conditions	endpoint	value
NCC(=O)Nc1ccc(-n2nc(C(F)(F)F)cc2-c2ccc3c(ccc4ccccc43)c2)cc1	–	mouse, plasma	oral, 80 mg/kg	half-life	22 h
O=C(NCCCCCn1ccc2ccc(F)cc21)Oc1cccnc1	HPLC	–	–	chromatographic logP	2.6
Nc1nc(-c2ccccc2)nc2[nH]nc(Nc3ccc(C(F)(F)F)cc3)c12	–	mouse, plasma	oral, 100 mg/kg, 30 min	concentration	418 ng/mL
C=C[C@H]1C[N@@]2CC[C@H]1C[C@@H]2[C@@H](O)c1ccnc2ccccc12	–	water	–	logP	2.82
CC(C)[C@H]1C(=O)N[C@@H](CCCN=C(N)N)C(=O)NCC(=O)N[C@@H](CC(=O)O)C(=O)N[C@H](Cc2ccccc2)C(=O)N1C	–	–	–	logP	-2
C[C@]12CC[C@H](n3ccnc3)CC1=CC[C@@H]1[C@@H]2CC[C@]2(C)C(n3cnc4ccccc43)=CC[C@@H]12.Cl	–	male CD-1 mouse, plasma	intravenous, 1 mg/kg	half-life	17.1 h
O=C(NCCCCCn1ccc2ccc(F)cc21)Oc1cccc2[nH]ccc12	HPLC	–	–	chromatographic logP	3.5
CC[C@H]1CN2CC[C@H]1C[C@@H]2[C@@H](O)c1ccnc2ccc(OC)cc12	–	water	–	logP	3.43
O=C(O)c1cccc(OC(=O)N2CCC(CCn3ccc4ccc(F)cc43)CC2)c1	HPLC	–	–	chromatographic logP	3.6
Cc1cc(C)nc(Nc2ncc(C(=O)NCCc3c(C)[nH]c4ccccc34)cn2)c1	metabolic stability	cynomolgus monkey, hepatocytes	1 µM	half-life	0.267 h
C[C@]12CC[C@H](O)CC1=CC[C@@H]1[C@@H]2CC[C@]2(C)C(n3cnc4ccccc43)=CC[C@@H]12.Cl	–	mouse, plasma	oral, 10 mg/kg	half-life	5.16 h
O=C(OC(C(F)(F)F)C(F)(F)F)N1CCN(Cc2ccc(C(F)(F)F)cc2N2CCCC2)CC1	HPLC	–	–	chromatographic logP	7.4
CN[C@H](CC(C)C)C(=O)N[C@H]1C(=O)N[C@@H](CC(N)=O)C(=O)N[C@H]2C(=O)NC3C(=O)N[C@H](C(=O)N[C@H](C(=O)NCCC[N+](C)(C)C)c4cc(O)cc(O)c4-c4cc3ccc4O)[C@H](O)c3ccc(c(Cl)c3)Oc3cc2cc(c3OC2OC(CO)C(O)[C@H](O)[C@@H]2O[C@H]2CC(C)(NCc3ccc(-c4ccc(Cl)cc4)cc3)[C@H](O)[C@H](C)O2)Oc2ccc(cc2Cl)[C@H]1O (some centres unmarked)	–	mouse, plasma	intravenous, 50 mg/kg	half-life	6.2 h
N[C@@H](Cc1ccccc1)C(=O)N1C/C(=C\c2ccc(Cl)c(Cl)c2)C(=O)/C(=C/c2ccc(Cl)c(Cl)c2)C1	–	mouse, plasma	oral, 20 mg/kg	half-life	2.6 h
C[C@H]1COCCN1c1nc(NCc2cccnc2C(F)(F)F)c2cccnc2n1	metabolic stability	dog, hepatocytes	–	hepatocyte CLint	10 µL/min/10⁶ cells
O=C(O)c1ccc(OC(=O)N2CCC(CCn3ccc4ccc(F)cc43)CC2)cc1	HPLC	–	–	chromatographic logP	3.6
N=c1c2c(-c3ccccc3)c(-c3ccccc3)n(Cc3ccccc3)c2ncn1[C@H]1CC[C@H](O)CC1	metabolic stability	monkey, hepatocytes	1 µM, 4 h	compound remaining	119%
